Measured values from ChEMBL document CHEMBL1821586, “Identification and biological activities of new taccalonolide microtubule stabilizers” (J Med Chem, 2011).
Activity calls are given as the source filed them. The calls are words filed in the database; no cut-off is given here.

Legend:
[1] = Antitumor activity against mouse 16/C cells allografted in mouse B6C3F1 assessed as gross log cell killing at 73.5 mg/kg, iv relative to control; assay type: functional
HeLa [2] = test: Cell cycle arrest in human HeLa cells assessed as accumulation of cells at G2/M phase at 12 nM after 18 hrs by flow cytometric analysis; assay type: functional, cell-based
Outline: (§1)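 DNA stained with propidium iodide (Krishan's reagent); DNA content measured by flow cytometry and plotted as PI intensity vs events.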

HeLa [3] = test: Inhibition of beta tubulin in human HeLa cells assessed asultiple abnormal mitotic spindle formation at 12 nM after 18 hrs by immunofluorescence analysis; assay type: cell-based
[4] = Antitumor activity against mouse 16/C cells allografted in mouse B6C3F1 assessed as decrease in tumor mass at 73.5 mg/kg, iv; assay type: functional
Outline: (§2)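 Female B6C3F1 mice (mean 19.3 ± 1.0 g) carried bilateral s.c. Mammary 16/C tumor fragments implanted day 0, 5 mice/group. […] All were given IV in 0.2 ml. Tumor mass = L×W²/2, measured 2–3 times weekly. %T/C = treated/control median mass, zeros included, taken when control tumors reach ~700–1200 mg.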

Mus musculus [5] = test: Toxicity in B6C3F1 mouse allografted with mouse 16/C cells assessed as mean body weight loss at 73.5 mg/kg, iv (reference value: -2.2%); assay type: organism-based; design: dose 73.5 mg/kg, route intravenous; conditions: in vivo
HeLa [6] = test: Induction of interphase microtubule bundling in human HeLa cells at 0.5 uM after 18 hrs by indirect immunofluorescence analysis; assay type: cell-based
[7] = Antitumor activity against mouse 16/C cells allografted in mouse B6C3F1 assessed as delay in tumor growth at 73.5 mg/kg, iv relative to control; assay type: functional
Outline: (§3)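 Mammary 16/C fragments implanted s.c. bilaterally in female B6C3F1 mice on day 0, 5 mice/group, IV dosing in 0.2 ml. Tumors measured 2–3 times weekly. T-C = median days for treated vs control tumors to reach 1000 mg. Gross log cell kill = (T-C)/3.32×Td, with Td the doubling time from a log-linear fit of control tumor growth.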

HeLa [8] = test: Induction of interphase microtubule bundling in human HeLa cells at 0.32 uM after 18 hrs by indirect immunofluorescence; assay type: cell-based
HeLa [9] = test: Cell cycle arrest in human HeLa cells assessed as accumulation of cells at G2/M phase at 0.32 uM after 18 hrs by flow cytometric analysis; assay type: functional, cell-based; outline: as §1
HeLa [10] = test: Inhibition of beta tubulin in human HeLa cells assessed asultiple abnormal mitotic spindle formation at 0.32 uM after 18 hrs by immunofluorescence analysis; assay type: cell-based
HeLa [11] = test: Antiproliferative activity against human HeLa cells after 48 hrs by SRB assay; assay type: functional, cell-based
Outline: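 HeLa cells grown in BME with 10% FBS and 50 µg/ml gentamicin, drug-treated 48 h, proliferation read by SRB assay.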

HeLa [12] = test: Cell cycle arrest in human HeLa cells assessed as accumulation of cells at G2/M phase at 13.5 uM after 18 hrs by flow cytometric analysis; assay type: functional, cell-based; outline: as §1
HeLa [13] = test: Induction of interphase microtubule bundling in human HeLa cells at 13.5 uM after 18 hrs by indirect immunofluorescence; assay type: cell-based
HeLa [14] = test: Inhibition of beta tubulin in human HeLa cells assessed asultiple abnormal mitotic spindle formation at 13.5 uM after 18 hrs by immunofluorescence analysis; assay type: cell-based
HeLa [15] = test: Induction of interphase microtubule bundling in human HeLa cells at 0.8 uM after 18 hrs by indirect immunofluorescence analysis; assay type: cell-based
HeLa [16] = test: Inhibition of beta tubulin in human HeLa cells assessed asultiple abnormal mitotic spindle formation at 0.8 uM after 18 hrs by immunofluorescence analysis; assay type: cell-based
HeLa [17] = test: Cell cycle arrest in human HeLa cells assessed as accumulation of cells at G2/M phase at 0.8 uM after 18 hrs by flow cytometric analysis; assay type: functional, cell-based
[18] = Toxicity in B6C3F1 mouse allografted with mouse 16/C cells assessed as lethality at 54 mg/kg, iv administered on days 1,4,6, 8, 9, 10 and 11 measured after 12 days relative to control; assay type: organism-based; design: dose 54 mg/kg, route intravenous; conditions: in vivo, read-out: Activity
Outline: (§4)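 Female B6C3F1 mice, 5 per group, bore bilateral s.c. Mammary 16/C fragments. Taccalonolides in DMSO:Cremophor diluted with water were given i.v. on days 1, 4, 6 plus a later dose (A, N) or days 8, 9, 11 (E). Mice were weighed and observed daily, and lethality was recorded per group.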

[19] = Antitumor activity against mouse 16/C cells allografted in mouse B6C3F1 assessed as delay in tumor growth at 90 mg/kg, iv administered on days 1,4,6, 8, 9, 10 and 11 relative to control; assay type: functional; outline: as §3
Mus musculus [20] = test: Toxicity in B6C3F1 mouse allografted with mouse 16/C cells assessed as mean body weight loss at 90 mg/kg, iv administered on days 1,4,6, 8, 9, 10 and 11 (reference value: -2.2%); assay type: organism-based; design: dose 90 mg/kg, route intravenous; conditions: in vivo
HeLa [21] = test: Cell cycle arrest in human HeLa cells assessed as accumulation of cells at G2/M phase at 2.5 uM after 18 hrs by flow cytometric analysis; assay type: functional, cell-based; outline: as §1
[22] = Antitumor activity against mouse 16/C cells allografted in mouse B6C3F1 assessed as gross log cell killing at 90 mg/kg, iv administered on days 1,4,6, 8, 9, 10 and 11 relative to control; assay type: functional
Outline: (§5)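 Mammary 16/C tumor fragments implanted bilaterally s.c. in female B6C3F1 mice on day 0, 5 mice/group. Taccalonolides in 50% DMSO:50% Cremophor stock, diluted with sterile water, given i.v. in 0.2 ml on days 1, 4, 6, plus one dose 2–3 days later (A, N) or further doses days 8, 9, 11 (E). Tumor mass = length × width²/2, measured 2–3 times weekly. Gross log cell kill = (T-C)/3.32 × Td, with T-C the days to 1000 mg.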

[23] = Antitumor activity against mouse 16/C cells allografted in mouse B6C3F1 assessed as decrease in tumor mass at 90 mg/kg, iv administered on days 1,4,6, 8, 9, 10 and 11 relative to control; assay type: functional; outline: as §2
HeLa [24] = test: Inhibition of beta tubulin in human HeLa cells assessed asultiple abnormal mitotic spindle formation at 2.5 uM after 18 hrs by immunofluorescence analysis; assay type: cell-based
Mus musculus [25] = test: Toxicity in B6C3F1 mouse allografted with mouse 16/C cells assessed as mean body weight loss at 54 mg/kg, iv administered on days 1,4,6, 8, 9, 10 and 11 (reference value: -2.2%); assay type: organism-based; design: dose 54 mg/kg, route intravenous; conditions: in vivo
[26] = Antitumor activity against mouse 16/C cells allografted in mouse B6C3F1 assessed as delay in tumor growth at 54 mg/kg, iv administered on days 1,4,6, 8, 9, 10 and 11 relative to control; assay type: functional; outline: as §3
[27] = Toxicity in B6C3F1 mouse allografted with mouse 16/C cells assessed as lethality at 90 mg/kg, iv administered on days 1,4,6, 8, 9, 10 and 11 measured after 12 days relative to control; assay type: organism-based; design: dose 90 mg/kg, route intravenous; conditions: in vivo, read-out: Activity; outline: as §4
[28] = Antitumor activity against mouse 16/C cells allografted in mouse B6C3F1 assessed as decrease in tumor mass at 54 mg/kg, iv administered on days 1,4,6, 8, 9, 10 and 11 relative to control; assay type: functional; outline: as §2
HeLa [29] = test: Induction of interphase microtubule bundling in human HeLa cells at 2.5 uM after 18 hrs by indirect immunofluorescence analysis; assay type: cell-based
[30] = Antitumor activity against mouse 16/C cells allografted in mouse B6C3F1 assessed as gross log cell killing at 54 mg/kg, iv administered on days 1,4,6, 8, 9, 10 and 11 relative to control; assay type: functional; outline: as §5
HeLa [31] = test: Cell cycle arrest in human HeLa cells assessed as accumulation of cells at G2/M phase at 111 uM after 18 hrs by flow cytometric analysis; assay type: functional, cell-based; outline: as §1
HeLa [32] = test: Induction of interphase microtubule bundling in human HeLa cells at 57 uM after 18 hrs by indirect immunofluorescence; assay type: cell-based
HeLa [33] = test: Inhibition of beta tubulin in human HeLa cells assessed asultiple abnormal mitotic spindle formation at 57 uM after 18 hrs by immunofluorescence analysis; assay type: cell-based
HeLa [34] = test: Cell cycle arrest in human HeLa cells assessed as accumulation of cells at G2/M phase at 3.5 uM after 18 hrs by flow cytometric analysis; assay type: functional, cell-based; outline: as §1
HeLa [35] = test: Inhibition of beta tubulin in human HeLa cells assessed asultiple abnormal mitotic spindle formation at 3.5 uM after 18 hrs by immunofluorescence analysis; assay type: cell-based
HeLa [36] = test: Induction of interphase microtubule bundling in human HeLa cells at 3.5 uM after 18 hrs by indirect immunofluorescence analysis; assay type: cell-based
HeLa [37] = test: Inhibition of beta tubulin in human HeLa cells assessed asultiple abnormal mitotic spindle formation at 0.6 uM after 18 hrs by immunofluorescence analysis; assay type: cell-based
HeLa [38] = test: Cell cycle arrest in human HeLa cells assessed as accumulation of cells at G2/M phase at 0.6 uM after 18 hrs by flow cytometric analysis; assay type: functional, cell-based; outline: as §1
HeLa [39] = test: Induction of interphase microtubule bundling in human HeLa cells at 0.6 uM after 18 hrs by indirect immunofluorescence; assay type: cell-based

## CC(=O)O[C@H]1C(=O)[C@@]2(C)[C@H]([C@H](OC(=O)c3ccccc3)[C@]3(O)C[C@H](OC(=O)[C@H](O)[C@@H](NC(=O)c4ccccc4)c4ccccc4)C(C)=C1C3(C)C)[C@]1(OC(C)=O)CO[C@@H]1C[C@@H]2O [PACLITAXEL]
[1]
  LCK: 4.8
HeLa [2]
  Activity: Active
HeLa [3]
  inhibition: Active
[4]
  T/C: 0%
Mus musculus [5]
  Activity: -6.3%
HeLa [6]
  Activity: Active
[7]
  Time: 19 days

## CC(=O)O[C@@H]1[C@H]2[C@H]3[C@H]([C@H](OC(C)=O)[C@H](OC(C)=O)[C@]2(C)[C@@H]2[C@@H]1[C@]1(C)C(=C[C@H]2C)OC(=O)[C@@]1(C)O)[C@@]1(C)[C@@H](OC(C)=O)[C@H]2O[C@H]2C[C@]1(O)C(=O)[C@@H]3OC(C)=O [TACCALONOLIDE AA]
HeLa [8]
  Activity: Active
HeLa [9]
  Activity: Active
HeLa [10]
  inhibition: Active
HeLa [11]
  IC50: 0.0323 µM

## CC(=O)O[C@H]1[C@H]2[C@H]([C@@H]3[C@@H](O)[C@@H]4[C@H]([C@H](C)C=C5OC(=O)[C@@](C)(O)[C@@]54C)[C@@]3(C)[C@H]1OC(C)=O)[C@@H](O)C(=O)[C@@]1(O)C[C@@H]3O[C@@H]3[C@H](OC(C)=O)[C@]21C [TACCALONOLIDE AB]
HeLa [12]
  Activity: Active
HeLa [13]
  Activity: Active
HeLa [14]
  inhibition: Active
HeLa [11]
  IC50: 2.77 µM

## CC(=O)O[C@H]1[C@H]2[C@H]([C@@H]3[C@@H](O)[C@@H]4[C@H]([C@H](C)C=C5OC(=O)[C@@](C)(O)[C@@]54C)[C@@]3(C)[C@H]1OC(C)=O)[C@@H](O)C(=O)[C@H]1C[C@@H]3O[C@@H]3[C@H](OC(C)=O)[C@]21C [TACCALONOLIDE B]
HeLa [15]
  Activity: Active
HeLa [16]
  inhibition: Active
HeLa [17]
  Activity: Active
HeLa [11]
  IC50: 0.19 µM

## CC(=O)O[C@@H]1[C@H]2[C@@H]3[C@@H](O)C(=O)[C@H]4C[C@@H]5O[C@@H]5[C@H](OC(C)=O)[C@]4(C)[C@H]3C[C@H](OC(C)=O)[C@]2(C)[C@@H]2[C@@H]1[C@]1(C)C(=C[C@H]2C)OC(=O)[C@@]1(C)O [TACCALONOLIDE E]
[18]
  mortality at 288 h: 0%
[19]
  Time: 5 days
Mus musculus [20]
  Activity: -4.1%
HeLa [21]
  Activity: Active
[22]
  LCK: 1.25
[23]
  T/C: 17%
HeLa [24]
  inhibition: Active
Mus musculus [25]
  Activity: -2%
[26]
  Time: 1 days
[27]
  mortality at 288 h: 0%
[28]
  T/C: 81%
HeLa [29]
  Activity: Active
HeLa [11]
  IC50: 0.644 µM
[30]
  LCK: 0.25

## CC(=O)O[C@@H]1[C@H]2[C@@H]3[C@@H](OC(C)=O)C(=O)[C@@]4(O)C[C@@H]5O[C@@H]5[C@H](OC(C)=O)[C@]4(C)[C@H]3C[C@H](OC(C)=O)[C@]2(C)[C@@H]2[C@@H]1[C@]1(C)C(=C[C@H]2C)OC(=O)[C@@]1(C)O [TACCALONOLIDE R]
HeLa [31]
  Activity: Active
HeLa [32]
  Activity: Active
HeLa [11]
  IC50: 13.1 µM
HeLa [33]
  inhibition: Active

## CC(=O)O[C@@H]1[C@H]2[C@@H]3[C@@H](OC(C)=O)C(=O)[C@@]4(O)C[C@@H]5O[C@@H]5[C@H](OC(=O)CC(C)C)[C@]4(C)[C@H]3C[C@H](OC(C)=O)[C@]2(C)[C@@H]2[C@@H]1[C@]1(C)C(=C[C@H]2C)OC(=O)[C@@]1(C)O [TACCALONOLIDE T]
HeLa [34]
  Activity: Active
HeLa [35]
  inhibition: Active
HeLa [11]
  IC50: 0.335 µM
HeLa [36]
  Activity: Active

## CC(=O)O[C@@H]1[C@H]2[C@H]3[C@H]([C@H](OC(C)=O)[C@H](OC(C)=O)[C@]2(C)[C@@H]2[C@@H]1[C@]1(C)C(=C[C@H]2C)OC(=O)[C@@]1(C)O)[C@@]1(C)[C@@H](OC(C)=O)[C@H]2O[C@H]2C[C@]1(O)C(=O)[C@@H]3O [TACCALONOLIDE Z]
HeLa [37]
  inhibition: Active
HeLa [11]
  IC50: 0.12 µM
HeLa [38]
  Activity: Active
HeLa [39]
  Activity: Active
